How the values were obtained:
[1] = test system: LNCaP, 22RV1 and LNCaP-ENZR cells; assay: Viability screen of 197 compounds in PCa cells; format: cell-based; conditions: 20 μmol/L, 72 h, 22RV1, LNCaP-ENZR cells
LNCaP-ENZR xenografts = assay: LNCaP-ENZR subcutaneous xenografts; format: in vivo, NOD-SCID mice; conditions: LLU-206 10, 25 mg/kg via tail vein; ENZ 10 mg/kg by gavage
[2] = test system: 22RV1 orthotopic xenografts; assay: 22RV1 orthotopic xenografts; format: in vivo, BALB/c-nude mice; conditions: LLU-206 25 mg/kg i.v.; ENZ 10 mg/kg p.o.
How it was run: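 Mice aged 6–8 weeks carried 22RV1 tumours implanted orthotopically in the prostate. Tumour growth was followed by bioluminescence imaging and analysed as average fluorescence values, n = 6 per group. Relative tumour weight was recorded at the end. Paraffin-embedded tumours were H&E-stained and stained for Ki-67 by IHC; Ki-67 and necrotic area were quantified by image analysis. Data are mean ± SEM, one-way ANOVA with Tukey.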

SMILES	anti-PCa activity / inhibition of proliferation in the viability screen [1]	antitumor activity in LNCaP-ENZR xenografts (tumor volume, tumor weight, serum PSA) (LNCaP-ENZR xenografts)	growth of 22RV1 orthotopic xenografts [2]
CNC(=O)c1ccc(N2C(=S)N(c3cnc(C#N)c(C(F)(F)F)c3)C(=O)C23CCC3)cc1F [ARN-509, apalutamide]	no significant inhibition		
CNC(=O)c1ccc(N2C(=S)N(c3ccc(C#N)c(C(F)(F)F)c3)C(=O)C2(C)C)cc1F [ENZ, Enzalutamide]		completely resistant	exhibited resistance
CC(O)c1cc(C(=O)N[C@@H](C)Cn2ccc(-c3ccc(C#N)c(Cl)c3)n2)[nH]n1 (stereo partly shown) [ODM-201, darolutamide]	no significant inhibition		

Reference: paper PMC9643156 (Acta Pharmaceutica Sinica. B, 2022)
